In brackets after ≈: the same amount, converted by molar mass. Activity calls are given as the source filed them. No cut-off for these calls is given here.
Legend:
IPEC-J2 [1] = assay: Induction of porcine IPEC-J2 cells monolayer development assessed as increase in transepithelial electrical resistance at 50 uM after 6 days by voltammetric method; assay type: functional, cell-based; conditions: Sus scrofa domesticus, time 6.0 day
Escherichia coli [2] = assay: Growth inhibition of Escherichia coli DSM 2840 at 20 to 500 uM measured every 5 mins for 24 hrs by turbidometric analysis; assay type: functional, organism-based; conditions: dose 20-500 µM, time hrs <=24
Procedure, shortened: (§1)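 Strains were revived from cryostocks and passaged twice daily in BHI with shaking at 37 °C over 2 days. Double-strength BHI plus diluted test stock (compounds in DMSO, 0.22 μm filtered), inoculum at final 10^4 CFU/mL, film-sealed for anaerobic conditions, 37 °C in plate reader. OD690 was read every 5 min for 24 h; lag time came from the lag-exponential method. Three independent experiments were run, each in triplicate.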

Escherichia coli [3] = assay: Growth inhibition of Escherichia coli 0147:K89:K88 at 20 to 500 uM measured every 5 mins for 24 hrs by turbidometric analysis; assay type: functional, organism-based; conditions: dose 20-500 µM, time hrs <=24
Procedure, shortened: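 Compound stocks were made in DMSO and filtered. The turbidimetric assay used double-strength BHI, 20–500 μM, E. coli at final 10^4 CFU/mL, and sealed anaerobic plates at 37 °C. OD690 was read every 5 min over 24 h.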

Escherichia coli [4] = assay: Antibacterial activity against Escherichia coli by two-fold serial dilution method; assay type: functional
Escherichia coli [5] = assay: Antibacterial activity against heat labile toxin gene positive Escherichia coli; assay type: functional
Escherichia coli [6] = assay: Antibacterial activity against heat stable toxin gene positive Escherichia coli; assay type: functional
Escherichia coli [7] = assay: Antibacterial activity against invasive E gene positive Escherichia coli; assay type: functional
Escherichia coli [8] = assay: Antibacterial activity against Escherichia coli; assay type: functional
Procedure, shortened: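 Strains: enteropathogenic E. coli O147:K89:K88 (Abbotstown) and non-fimbriated DSM 2840. Both were subcultured in BHI with shaking at 37 °C for 2 days, then inoculated at 10^4 CFU/mL final in BHI microplates. Extract stock was in water and pure compounds in DMSO, tested at 20–2000 μg/mL (extract), with ciprofloxacin as positive control. Plates were sealed for anaerobic conditions at 37 °C, and OD690 was read every 5 min for 24 h. MIC-level wells were plated on BHI agar (48 h). Three independent experiments were run in triplicate.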

Escherichia coli [9] = assay: Antibacterial activity against Shiga-like toxin positive Escherichia coli; assay type: functional
Escherichia coli [10] = assay: Antibacterial activity against Escherichia coli ATCC 25922; assay type: functional
Escherichia coli [11] = assay: Antibacterial activity against Escherichia coli IFO 3972; assay type: functional
IPEC-J2 [12] = assay: Induction of porcine IPEC-J2 cells monolayer development assessed as increase in transepithelial electrical resistance at 20 uM after 6 days by voltammetric method; assay type: functional, cell-based; conditions: Sus scrofa domesticus, time 6.0 day
Procedure, shortened: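 IPEC-J2 cells were seeded at 5 × 10^5/insert (0.4 μm PET) and cultured until TEER exceeded 1 kΩ cm2 (day 7). Apical medium was then replaced with 20 μM compound or PBS and renewed at day 10, with basolateral medium changed in parallel. TEER was read with an EVOM2 chopstick electrode at days 10 and 13. Mann–Whitney test versus PBS.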

Escherichia coli [13] = assay: Growth inhibition of Escherichia coli 0147:K89:K88 infected in porcine IPEC-J2 cells assessed as inhibition of EPEC adhesion 100 uM preincubated for 24 hrs followed by compound wash subsequently infected with bacteria by CFDA-SE staining based flow cytometric analysis; assay type: functional; conditions: 0147:K89:K88, IPEC-J2, in Sus scrofa
Procedure, shortened: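 IPEC-J2 cells were seeded at 10^5/well and grown 7 days. On day 8 they were treated 24 h, then washed twice with warm PBS and given antibiotic-free medium. Infection used CFDA-SE-labelled (1 mM, 120 min, 37 °C) O147:K89:K88 at MOI 100 for 45 min, followed by three PBS washes and trypsinization. Flow cytometry measured MFI over 10 000 events. Mean ± SD of three experiments in triplicate; Dunnett's test versus PBS.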

Escherichia coli [14] = assay: Growth inhibition of Escherichia coli 0147:K89:K88 measured every 5 mins for 24 hrs by turbidometric analysis; assay type: functional; conditions: time hrs <=24; procedure, shortened: as §1
Escherichia coli [15] = assay: Growth inhibition of Escherichia coli DSM 2840 assessed as lag time at 500 uM measured every 5 mins for 24 hrs by turbidometric analysis (reference value: 312 min); assay type: functional; conditions: time hrs <=24; procedure, shortened: as §1
Escherichia coli [16] = assay: Growth inhibition of Escherichia coli DSM 2840 assessed as lag time at 200 uM measured every 5 mins for 24 hrs by turbidometric analysis (reference value: 312 min); assay type: functional; conditions: time hrs <=24; procedure, shortened: as §1
Escherichia coli [17] = assay: Growth inhibition of Escherichia coli DSM 2840 assessed as lag time at 100 uM measured every 5 mins for 24 hrs by turbidometric analysis (reference value: 312 min); assay type: functional; conditions: time hrs <=24; procedure, shortened: as §1
Escherichia coli [18] = assay: Growth inhibition of Escherichia coli DSM 2840 assessed as lag time at 50 uM measured every 5 mins for 24 hrs by turbidometric analysis (reference value: 312 min); assay type: functional; conditions: time hrs <=24; procedure, shortened: as §1
Escherichia coli [19] = assay: Growth inhibition of Escherichia coli DSM 2840 assessed as lag time at 10 uM measured every 5 mins for 24 hrs by turbidometric analysis (reference value: 312 min); assay type: functional; conditions: time hrs <=24; procedure, shortened: as §1
Escherichia coli [20] = assay: Growth inhibition of Escherichia coli DSM 2840 assessed as lag time at 20 uM measured every 5 mins for 24 hrs by turbidometric analysis (reference value: 312 min); assay type: functional; conditions: time hrs <=24; procedure, shortened: as §1
Escherichia coli [21] = assay: Growth inhibition of Escherichia coli DSM 2840 assessed as lag time at 5 uM measured every 5 mins for 24 hrs by turbidometric analysis (reference value: 312 min); assay type: functional; conditions: time hrs <=24; procedure, shortened: as §1
Escherichia coli [22] = assay: Growth inhibition of Escherichia coli 0147:K89:K88 assessed as lag time at 500 uM measured every 5 mins for 24 hrs by turbidometric analysis (reference value: 300 min); assay type: functional; conditions: time hrs <=24; procedure, shortened: as §1
Escherichia coli [23] = assay: Growth inhibition of Escherichia coli 0147:K89:K88 assessed as lag time at 200 uM measured every 5 mins for 24 hrs by turbidometric analysis (reference value: 300 min); assay type: functional; conditions: time hrs <=24; procedure, shortened: as §1
Escherichia coli [24] = assay: Growth inhibition of Escherichia coli 0147:K89:K88 assessed as lag time at 100 uM measured every 5 mins for 24 hrs by turbidometric analysis (reference value: 300 min); assay type: functional; conditions: time hrs <=24; procedure, shortened: as §1
Escherichia coli [25] = assay: Growth inhibition of Escherichia coli 0147:K89:K88 assessed as lag time at 50 uM measured every 5 mins for 24 hrs by turbidometric analysis (reference value: 300 min); assay type: functional; conditions: time hrs <=24; procedure, shortened: as §1
Escherichia coli [26] = assay: Growth inhibition of Escherichia coli 0147:K89:K88 assessed as lag time at 20 uM measured every 5 mins for 24 hrs by turbidometric analysis (reference value: 300 min); assay type: functional; conditions: time hrs <=24; procedure, shortened: as §1
Escherichia coli [27] = assay: Growth inhibition of Escherichia coli 0147:K89:K88 assessed as lag time at 10 uM measured every 5 mins for 24 hrs by turbidometric analysis (reference value: 300 min); assay type: functional; conditions: time hrs <=24; procedure, shortened: as §1
Escherichia coli [28] = assay: Growth inhibition of Escherichia coli 0147:K89:K88 assessed as lag time at 5 uM measured every 5 mins for 24 hrs by turbidometric analysis (reference value: 300 min); assay type: functional; conditions: time hrs <=24; procedure, shortened: as §1
Escherichia coli [29] = assay: Growth inhibition of Escherichia coli DSM 2840 assessed as doubling time at 500 uM measured every 5 mins for 24 hrs by turbidometric analysis (reference value: 31.6 +/- 0.8 min); assay type: functional; conditions: time hrs <=24; procedure, shortened: as §1
Escherichia coli [30] = assay: Growth inhibition of Escherichia coli DSM 2840 assessed as doubling time at 200 uM measured every 5 mins for 24 hrs by turbidometric analysis (reference value: 31.6 +/- 0.8 min); assay type: functional; conditions: time hrs <=24; procedure, shortened: as §1
Escherichia coli [31] = assay: Growth inhibition of Escherichia coli DSM 2840 assessed as doubling time at 100 uM measured every 5 mins for 24 hrs by turbidometric analysis (reference value: 31.6 +/- 0.8 min); assay type: functional; conditions: time hrs <=24; procedure, shortened: as §1
Escherichia coli [32] = assay: Growth inhibition of Escherichia coli DSM 2840 assessed as doubling time at 50 uM measured every 5 mins for 24 hrs by turbidometric analysis (reference value: 31.6 +/- 0.8 min); assay type: functional; conditions: time hrs <=24; procedure, shortened: as §1
Escherichia coli [33] = assay: Growth inhibition of Escherichia coli DSM 2840 assessed as doubling time at 20 uM measured every 5 mins for 24 hrs by turbidometric analysis (reference value: 31.6 +/- 0.8 min); assay type: functional; conditions: time hrs <=24; procedure, shortened: as §1
Escherichia coli [34] = assay: Growth inhibition of Escherichia coli DSM 2840 assessed as doubling time at 10 uM measured every 5 mins for 24 hrs by turbidometric analysis (reference value: 31.6 +/- 0.8 min); assay type: functional; conditions: time hrs <=24; procedure, shortened: as §1
Escherichia coli [35] = assay: Growth inhibition of Escherichia coli DSM 2840 assessed as doubling time at 5 uM measured every 5 mins for <=24 hrs by turbidometric analysis (reference value: 31.6 +/- 0.8 min); assay type: functional; conditions: time hrs <=24; procedure, shortened: as §1
Escherichia coli [36] = assay: Growth inhibition of Escherichia coli 0147:K89:K88 assessed as doubling time at 500 uM measured every 5 mins for 24 hrs by turbidometric analysis (reference value: 34.1 +/- 0.5 min); assay type: functional; conditions: time hrs <=24; procedure, shortened: as §1
Escherichia coli [37] = assay: Growth inhibition of Escherichia coli 0147:K89:K88 assessed as doubling time at 200 uM measured every 5 mins for 24 hrs by turbidometric analysis (reference value: 34.1 +/- 0.5 min); assay type: functional; conditions: time hrs <=24; procedure, shortened: as §1
Escherichia coli [38] = assay: Growth inhibition of Escherichia coli 0147:K89:K88 assessed as doubling time at 100 uM measured every 5 mins for 24 hrs by turbidometric analysis (reference value: 34.1 +/- 0.5 min); assay type: functional; conditions: time hrs <=24; procedure, shortened: as §1
Escherichia coli [39] = assay: Growth inhibition of Escherichia coli 0147:K89:K88 assessed as doubling time at 50 uM measured every 5 mins for 24 hrs by turbidometric analysis (reference value: 34.1 +/- 0.5 min); assay type: functional; conditions: time hrs <=24; procedure, shortened: as §1
Escherichia coli [40] = assay: Growth inhibition of Escherichia coli 0147:K89:K88 assessed as doubling time at 20 uM measured every 5 mins for 24 hrs by turbidometric analysis (reference value: 34.1 +/- 0.5 min); assay type: functional; conditions: time hrs <=24; procedure, shortened: as §1
Escherichia coli [41] = assay: Growth inhibition of Escherichia coli 0147:K89:K88 assessed as doubling time at 10 uM measured every 5 mins for 24 hrs by turbidometric analysis (reference value: 34.1 +/- 0.5 min); assay type: functional; conditions: time hrs <=24; procedure, shortened: as §1
Escherichia coli [42] = assay: Growth inhibition of Escherichia coli 0147:K89:K88 assessed as doubling time at 5 uM measured every 5 mins for 24 hrs by turbidometric analysis (reference value: 34.1 +/- 0.5 min); assay type: functional; conditions: time hrs <=24; procedure, shortened: as §1

O=c1oc2cc(O)ccc2c2cc(O)c(O)cc12
Activity (IPEC-J2 [1]): inactive
growth inhibition (GI) (Escherichia coli [2]): inactive
growth inhibition (GI) (Escherichia coli [3]): inactive

O=c1oc2cc(O)ccc2c2ccc(O)cc12
Activity (IPEC-J2 [1]): inactive
growth inhibition (GI) (Escherichia coli [2]): inactive
growth inhibition (GI) (Escherichia coli [3]): inactive

O=C1OC[C@H]2OC(=O)c3cc(O)c(O)c(O)c3-c3c(O)c(O)c(O)c4c3C(=O)O[C@H]([C@H]3OC(=O)c5c-4c(O)c(O)c(O)c5[C@H]3O)[C@@H]2OC(=O)c2cc(O)c(O)c(O)c2-c2c1cc(O)c(O)c2O [CASTALAGIN]
MIC (Escherichia coli [4]): 533 µM (≈ 498 µg/mL)
MIC (Escherichia coli [5]): 705 µM (≈ 659 µg/mL)
MIC (Escherichia coli [6]): 705 µM (≈ 659 µg/mL)
MIC (Escherichia coli [7]): 705 µM (≈ 659 µg/mL)
MIC (Escherichia coli [8]): 705 µM (≈ 659 µg/mL)
MIC (Escherichia coli [9]): 705 µM (≈ 659 µg/mL)
MIC (Escherichia coli [10]): 705 µM (≈ 659 µg/mL)
MIC (Escherichia coli [11]): 705 µM (≈ 659 µg/mL)
Activity (IPEC-J2 [12]): Active
inhibition at 100 µM (Escherichia coli [13]): 37.7%
MIC (Escherichia coli [14]): 500 µM (≈ 467 µg/mL)
Time (Escherichia coli [15]): >1440 min
Time (Escherichia coli [16]): 870 min
Time (Escherichia coli [17]): 515 min
Time (Escherichia coli [18]): 422 min
Time (Escherichia coli [19]): 320 min
Time (Escherichia coli [20]): 347 min
Time (Escherichia coli [21]): 322 min
Time (Escherichia coli [22]): >1440 min
Time (Escherichia coli [23]): 722 min
Time (Escherichia coli [24]): 647 min
Time (Escherichia coli [25]): 502 min
Time (Escherichia coli [26]): 380 min
Time (Escherichia coli [27]): 310 min
Time (Escherichia coli [28]): 317 min
Time (Escherichia coli [29]): >1440 min
Time (Escherichia coli [30]): 56.8 min
Time (Escherichia coli [31]): 42.9 min
Time (Escherichia coli [32]): 43 min
Time (Escherichia coli [33]): 38.1 min
Time (Escherichia coli [34]): 34.9 min
Time (Escherichia coli [35]): 33.4 min
Time (Escherichia coli [36]): >1440 min
Time (Escherichia coli [37]): 35.9 min
Time (Escherichia coli [38]): 36.6 min
Time (Escherichia coli [39]): 45.3 min
Time (Escherichia coli [40]): 45.6 min
Time (Escherichia coli [41]): 34.3 min
Time (Escherichia coli [42]): 36.8 min

From ChEMBL document CHEMBL4673343, “Lythrum salicaria Ellagitannins Stimulate IPEC-J2 Cells Monolayer Formation and Inhibit Enteropathogenic Escherichia coli Growth and Adhesion” (J Nat Prod, 2020)
